Measurements reported in ChEMBL document CHEMBL4138104, “Indole carboxylic acid esters of melampomagnolide B are potent anticancer agents against both hematological and solid tumor cells” (Eur J Med Chem, 2017).

How the values were obtained:
Assay type in all cases: functional
SF-268 = experiment: Growth inhibition of human SF268 cells incubated for 48 hrs by sulforhodamine B assay; conditions: SF-268, 48 h
Method in brief: (§1)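 NCI-60 screen. Compounds were dosed at five concentrations spanning 10^-4 to 10^-8 M for 48 h at 37 °C. Cells were TCA-fixed, stained with 0.4% SRB and read at 515 nm against time-zero and vehicle controls. GI50 is the concentration giving a 50% reduction in net protein increase.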

UO-31 = experiment: Growth inhibition of human UO31 cells incubated for 48 hrs by sulforhodamine B assay; conditions: UO-31, 48 h
Method in brief: (§2)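 NCI-60 screen run at NCI. Cells grown in RPMI medium with 5% FBS and 2 mM L-glutamine, plated at 5,000–40,000 cells/well, and preincubated 24 h at 37 °C. Time-zero plates were TCA-fixed. Compounds came from DMSO stocks and were tested at five concentrations from 10^-4 to 10^-8 M for 48 h. Cells were then TCA-fixed, stained with 0.4% SRB, and OD read at 515 nm. GI50 is the concentration giving a 50% reduction in net protein increase versus control.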

SF-539 = experiment: Growth inhibition of human SF539 cells incubated for 48 hrs by sulforhodamine B assay; conditions: SF-539, 48 h; method in brief: as §1
MCF7 = experiment: Growth inhibition of human MCF7 cells incubated for 48 hrs by sulforhodamine B assay; conditions: MCF7, 48 h; method in brief: as §1
NCI-H226 = experiment: Growth inhibition of human NCI-H226 cells incubated for 48 hrs by sulforhodamine B assay; conditions: NCI-H226, 48 h; method in brief: as §1
NCI-H23 = experiment: Growth inhibition of human NCI-H23 cells incubated for 48 hrs by sulforhodamine B assay; conditions: NCI-H23, 48 h; method in brief: as §1
U-251 = experiment: Growth inhibition of human U251 cells incubated for 48 hrs by sulforhodamine B assay; conditions: U-251, 48 h; method in brief: as §2
MOLT-4 = experiment: Growth inhibition of human MOLT4 cells incubated for 48 hrs by sulforhodamine B assay; conditions: MOLT-4, 48 h; method in brief: as §1
Malme-3M = experiment: Growth inhibition of human MALME-3M cells incubated for 48 hrs by sulforhodamine B assay; method in brief: as §1
SNB-19 = experiment: Growth inhibition of human SNB19 cells incubated for 48 hrs by sulforhodamine B assay; conditions: SNB-19, 48 h; method in brief: as §2
SK-OV-3 = experiment: Growth inhibition of human SKOV3 cells incubated for 48 hrs by sulforhodamine B assay; conditions: SK-OV-3, 48 h; method in brief: as §1
HCC 2998 = experiment: Growth inhibition of human HCC2998 cells incubated for 48 hrs by sulforhodamine B assay; conditions: HCC 2998, 48 h; method in brief: as §1
RPMI-8226 = experiment: Growth inhibition of human RPMI8226 cells incubated for 48 hrs by sulforhodamine B assay; conditions: RPMI-8226, 48 h; method in brief: as §1
UACC-62 = experiment: Growth inhibition of human UACC62 cells incubated for 48 hrs by sulforhodamine B assay; conditions: UACC-62, 48 h; method in brief: as §2
NCI/ADR-RES = experiment: Growth inhibition of human NCI/ADR-RES cells incubated for 48 hrs by sulforhodamine B assay; method in brief: as §1
SN12C = experiment: Growth inhibition of human SN12C cells incubated for 48 hrs by sulforhodamine B assay; method in brief: as §1
SW-620 = experiment: Growth inhibition of human SW620 cells incubated for 48 hrs by sulforhodamine B assay; conditions: SW-620, 48 h; method in brief: as §2
NCI-H522 = experiment: Growth inhibition of human NCI-H522 cells incubated for 48 hrs by sulforhodamine B assay; conditions: NCI-H522, 48 h; method in brief: as §1
A498 = experiment: Growth inhibition of human A498 cells incubated for 48 hrs by sulforhodamine B assay; conditions: A498, 48 h; method in brief: as §1
SK-MEL-28 = experiment: Growth inhibition of human SK-MEL-28 cells incubated for 48 hrs by sulforhodamine B assay; conditions: SK-MEL-28, 48 h; method in brief: as §1
K562 = experiment: Growth inhibition of human K562 cells incubated for 48 hrs by sulforhodamine B assay; conditions: K562, 48 h; method in brief: as §1
LOX IMVI = experiment: Growth inhibition of human LOXIMVI cells incubated for 48 hrs by sulforhodamine B assay; method in brief: as §1
HT-29 = experiment: Growth inhibition of human HT-29 cells incubated for 48 hrs by sulforhodamine B assay; conditions: HT-29, 48 h; method in brief: as §1
HCT-116 = experiment: Growth inhibition of human HCT116 cells incubated for 48 hrs by sulforhodamine B assay; conditions: HCT-116, 48 h; method in brief: as §1
HCT-15 = experiment: Growth inhibition of human HCT15 cells incubated for 48 hrs by sulforhodamine B assay; conditions: HCT-15, 48 h; method in brief: as §1
NCI-H322M = experiment: Growth inhibition of human NCI-H322M cells incubated for 48 hrs by sulforhodamine B assay; method in brief: as §1
HOP-92 = experiment: Growth inhibition of human HOP92 cells incubated for 48 hrs by sulforhodamine B assay; conditions: HOP-92, 48 h; method in brief: as §1
UACC-257 = experiment: Growth inhibition of human UACC257 cells incubated for 48 hrs by sulforhodamine B assay; conditions: UACC-257, 48 h; method in brief: as §2
CCRF-CEM = experiment: Growth inhibition of human CCRF-CEM cells incubated for 48 hrs by sulforhodamine B assay; method in brief: as §1
KM12 = experiment: Growth inhibition of human KM12 cells incubated for 48 hrs by sulforhodamine B assay; conditions: KM12, 48 h; method in brief: as §1
HL-60(TB) = experiment: Growth inhibition of human HL-60(TB) cells incubated for 48 hrs by sulforhodamine B assay; conditions: HL-60, 48 h
Method in brief: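 Performed at NCI's 60-line screen. Cells grown in RPMI with 5% FBS and 2 mM L-glutamine, plated 5,000–40,000 cells/well and incubated 24 h at 37 °C before compound addition. DMSO stocks were diluted in medium with gentamicin, and five concentrations spanning 10^-4 to 10^-8 M were tested. Exposure was 48 h. Cells were fixed with TCA, stained with SRB, and read at 515 nm. GI50 taken from log dose-response curves as 50% reduction in net protein increase versus control.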

OVCAR-5 = experiment: Growth inhibition of human OVCAR5 cells incubated for 48 hrs by sulforhodamine B assay; conditions: OVCAR-5, 48 h; method in brief: as §1
SF-295 = experiment: Growth inhibition of human SF295 cells incubated for 48 hrs by sulforhodamine B assay; conditions: SF-295, 48 h; method in brief: as §1
[1] = Cytotoxicity against human M9-ENL1 cells assessed as reduction in cell viability by trypan blue staining-based assay
Method in brief: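 M9-ENL1 AML cells (MLL-ENL-transduced human blood cells) plated at 10^6 cells/mL in alpha-MEM with 5% human plasma, 20% FBS, SCF, IL-3, IL-7 and FLT3. Drug diluted from DMSO stock into PBS, final DMSO ≤0.5%. After 24 h exposure, dead cells assessed by trypan blue and by flow cytometry (Annexin V/PI or Annexin V/7-AAD). Viability normalized to vehicle; EC50 from dose-response curves; triplicate.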

NCI-H460 = experiment: Growth inhibition of human NCI-H460 cells incubated for 48 hrs by sulforhodamine B assay; conditions: NCI-H460, 48 h; method in brief: as §1
A549 = experiment: Growth inhibition of human A549/ATCC cells incubated for 48 hrs by sulforhodamine B assay; conditions: A549, 48 h; method in brief: as §1
RXF 393 = experiment: Growth inhibition of human RXF393 cells incubated for 48 hrs by sulforhodamine B assay; conditions: RXF 393, 48 h; method in brief: as §1

Structure (SMILES)	GI50 (SF-268) [nM]	GI50 (UO-31) [nM]	GI50 (SF-539) [nM]	GI50 (MCF7) [nM]	GI50 (NCI-H226) [nM]	GI50 (NCI-H23) [nM]	GI50 (U-251) [nM]	GI50 (MOLT-4) [nM]	GI50 (Malme-3M) [nM]	GI50 (SNB-19) [nM]	GI50 (SK-OV-3) [nM]	GI50 (HCC 2998) [nM]	GI50 (RPMI-8226) [nM]	GI50 (UACC-62) [nM]	GI50 (NCI/ADR-RES) [nM]	GI50 (SN12C) [nM]	GI50 (SW-620) [nM]	GI50 (NCI-H522) [nM]	GI50 (A498) [nM]	GI50 (SK-MEL-28) [nM]	further results
C=C1C(=O)O[C@@H]2[C@H]3O[C@]3(C)CC/C=C(/COC(=O)c3cc4ccccc4[nH]3)CC[C@@H]12	1590	880	1320	300	1470	1690	1890	1510	1560	1600	1650	2140	260	1470	2200	1740	250	750	1740	1290	GI50 (K562): 320 nM; GI50 (LOX IMVI): 180 nM; GI50 (HT-29): 270 nM; GI50 (HCT-116): 190 nM; GI50 (HCT-15): 210 nM; GI50 (NCI-H322M): 1680 nM; GI50 (HOP-92): 480 nM; GI50 (UACC-257): 1610 nM; GI50 (CCRF-CEM): 280 nM; GI50 (KM12): 2050 nM; GI50 (HL-60(TB)): 540 nM; GI50 (OVCAR-5): 1140 nM; GI50 (SF-295): 1710 nM; EC50 [1]: 1100 nM; GI50 (NCI-H460): 1730 nM; GI50 (A549): 2060 nM; GI50 (RXF 393): 1070 nM
C=C1C(=O)O[C@@H]2[C@H]3O[C@]3(C)CC/C=C(/COC(=O)c3c[nH]c4ccccc34)CC[C@@H]12	290	160	260	260	440	1630	610	280	320	1300	2240	320	40	180	390	230	230	190	260	360	GI50 (K562): 270 nM; GI50 (LOX IMVI): 40 nM; GI50 (HT-29): 240 nM; GI50 (HCT-116): 190 nM; GI50 (HCT-15): 250 nM; GI50 (NCI-H322M): 1850 nM; GI50 (HOP-92): 160 nM; GI50 (UACC-257): 360 nM; GI50 (CCRF-CEM): 50 nM; GI50 (KM12): 470 nM; GI50 (HL-60(TB)): 270 nM; GI50 (OVCAR-5): 400 nM; GI50 (SF-295): 1940 nM; EC50 [1]: 1900 nM; GI50 (NCI-H460): 1100 nM; GI50 (A549): 1500 nM; GI50 (RXF 393): 190 nM
C=C1C(=O)O[C@@H]2[C@H]3O[C@]3(C)CC/C=C(/COC(=O)/C=C/c3c[nH]c4ccccc34)CC[C@@H]12	220	150	260	220	230	1250	210	300	280	640	1880	270	30	170	350	190	180	180	270	330	GI50 (K562): 270 nM; GI50 (LOX IMVI): 50 nM; GI50 (HT-29): 190 nM; GI50 (HCT-116): 180 nM; GI50 (HCT-15): 180 nM; GI50 (NCI-H322M): 1730 nM; GI50 (HOP-92): 150 nM; GI50 (UACC-257): 350 nM; GI50 (CCRF-CEM): 70 nM; GI50 (KM12): 400 nM; GI50 (HL-60(TB)): 250 nM; GI50 (OVCAR-5): 310 nM; GI50 (SF-295): 1620 nM; EC50 [1]: 700 nM; GI50 (NCI-H460): 1010 nM; GI50 (A549): 1270 nM; GI50 (RXF 393): 170 nM
